Results as given in ChEMBL document CHEMBL4814057, “4-4-(Anilinomethyl)-3-[4-(trifluoromethyl)phenyl]-1H-pyrazol-1-ylbenzoic acid derivatives as potent anti-gram-positive bacterial agents” (Eur J Med Chem, 2021).
In brackets after ≈: the same amount, converted by molar mass. Activity calls are given as the source filed them. The rule behind the calls is not given here.

Assays:
[1] = test system: Staphylococcus aureus; experiment: Antimicrobial activity against antibiotic-resistant Staphylococcus aureus BM-2312 assessed as bacterial growth inhibitions by CLSI protocol based microdilution method; format: functional
[2] = test system: Staphylococcus aureus; experiment: Antimicrobial activity against methicillin-resistant Staphylococcus aureus ATCC 33592 assessed as bacterial growth inhibitions by CLSI protocol based microdilution method; format: functional
[3] = test system: Staphylococcus aureus; experiment: Antimicrobial activity against methicillin-resistant Staphylococcus aureus ATCC 700699 assessed as bacterial growth inhibitions by CLSI protocol based microdilution method; format: functional
[4] = test system: Enterococcus faecium; experiment: Antimicrobial activity against vancomycin-resistant Enterococcus faecium ATCC 700221 assessed as bacterial growth inhibitions by CLSI protocol based microdilution method; format: functional
[5] = test system: Bacillus subtilis; experiment: Antimicrobial activity against Bacillus subtilis ATCC 6623 assessed as bacterial growth inhibitions by CLSI protocol based microdilution method; format: functional
Summary of the method: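 Broth microdilution starting at 50 µg/ml with 2-fold serial dilutions; run in triplicate.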

[6] = test system: Staphylococcus aureus; experiment: Antimicrobial activity against methicillin-susceptible Staphylococcus aureus ATCC 25923 assessed as bacterial growth inhibitions by CLSI protocol based microdilution method; format: functional
[7] = test system: Staphylococcus aureus; experiment: Antimicrobial activity against methicillin-resistant Staphylococcus aureus ATCC 33591 assessed as bacterial growth inhibitions by CLSI protocol based microdilution method; format: functional
[8] = test system: Staphylococcus epidermidis; experiment: Antimicrobial activity against methicillin-resistant Staphylococcus epidermidis ATCC 700296 assessed as bacterial growth inhibitions by CLSI protocol based microdilution method; format: functional
[9] = test system: Enterococcus faecalis; experiment: Antimicrobial activity against vancomycin-susceptible Enterococcus faecalis ATCC 29212 assessed as bacterial growth inhibitions by CLSI protocol based microdilution method

SMILES | MIC [1] | MIC [2] | MIC [3] | MIC [4] | MIC [5] | MIC [6] | MIC [7] | MIC [8] | MIC [9]
O=C(O)c1ccc(-n2cc(CNc3ccc(N4CCOCC4)c(C(F)(F)F)c3)c(-c3ccc(C(F)(F)F)cc3)n2)cc1 | 1.56 µg/mL (≈ 2.64 µM) | 0.78 µg/mL (≈ 1.32 µM) | 0.78 µg/mL (≈ 1.32 µM) | 0.78 µg/mL (≈ 1.32 µM) | 0.78 µg/mL (≈ 1.32 µM) | 0.78 µg/mL (≈ 1.32 µM) | 0.78 µg/mL (≈ 1.32 µM) | 1.56 µg/mL (≈ 2.64 µM) | 1.56 µg/mL (≈ 2.64 µM)
O=C(O)c1ccc(-n2cc(CNc3cccc(Cl)c3)c(-c3ccc(C(F)(F)F)cc3)n2)cc1 | 1.56 µg/mL (≈ 3.31 µM) | 1.56 µg/mL (≈ 3.31 µM) | 0.78 µg/mL (≈ 1.65 µM) | 0.78 µg/mL (≈ 1.65 µM) | 0.78 µg/mL (≈ 1.65 µM) | 1.56 µg/mL (≈ 3.31 µM) | 0.78 µg/mL (≈ 1.65 µM) | 3.12 µg/mL (≈ 6.61 µM) | 12.5 µg/mL (≈ 26.5 µM)
O=C(O)c1ccc(-n2cc(CNc3ccc(Cl)c(Cl)c3)c(-c3ccc(C(F)(F)F)cc3)n2)cc1 | 0.78 µg/mL (≈ 1.54 µM) | 0.78 µg/mL (≈ 1.54 µM) | 1.56 µg/mL (≈ 3.08 µM) | 0.78 µg/mL (≈ 1.54 µM) | 0.78 µg/mL (≈ 1.54 µM) | 0.78 µg/mL (≈ 1.54 µM) | 0.78 µg/mL (≈ 1.54 µM) |  | 
N#Cc1ccc(NCc2cn(-c3ccc(C(=O)O)cc3)nc2-c2ccc(C(F)(F)F)cc2)cc1C(F)(F)F | 1.56 µg/mL (≈ 2.94 µM) | 0.78 µg/mL (≈ 1.47 µM) | 1.56 µg/mL (≈ 2.94 µM) | 6.25 µg/mL (≈ 11.8 µM) | 0.78 µg/mL (≈ 1.47 µM) | 1.56 µg/mL (≈ 2.94 µM) | 0.78 µg/mL (≈ 1.47 µM) | 3.12 µg/mL (≈ 5.88 µM) | 12.5 µg/mL (≈ 23.6 µM)
O=C(O)c1ccc(-n2cc(CNc3ccc(C(=O)O)c(C(F)(F)F)c3)c(-c3ccc(C(F)(F)F)cc3)n2)cc1 | 50 µg/mL (≈ 91 µM) | inactive | inactive | inactive | inactive | 50 µg/mL (≈ 91 µM) | inactive | 50 µg/mL (≈ 91 µM) | inactive
O=C(O)c1ccc(-n2cc(CNc3ccc(F)cc3)c(-c3ccc(C(F)(F)F)cc3)n2)cc1 | 3.12 µg/mL (≈ 6.85 µM) | 12.5 µg/mL (≈ 27.4 µM) | 6.25 µg/mL (≈ 13.7 µM) | 6.25 µg/mL (≈ 13.7 µM) | 1.56 µg/mL (≈ 3.43 µM) | 6.25 µg/mL (≈ 13.7 µM) | 6.25 µg/mL (≈ 13.7 µM) | 12.5 µg/mL (≈ 27.4 µM) | 25 µg/mL (≈ 54.9 µM)
O=C(O)c1ccc(-n2cc(CNc3cc(Cl)c(F)cc3F)c(-c3ccc(C(F)(F)F)cc3)n2)cc1 | 0.78 µg/mL (≈ 1.54 µM) | 1.56 µg/mL (≈ 3.07 µM) | 0.78 µg/mL (≈ 1.54 µM) | 1.56 µg/mL (≈ 3.07 µM) | 0.78 µg/mL (≈ 1.54 µM) | 1.56 µg/mL (≈ 3.07 µM) | 1.56 µg/mL (≈ 3.07 µM) | 3.12 µg/mL (≈ 6.14 µM) | 6.25 µg/mL (≈ 12.3 µM)
O=C(O)c1ccc(-n2cc(CNc3cccc(OC(F)(F)F)c3)c(-c3ccc(C(F)(F)F)cc3)n2)cc1 | 0.78 µg/mL (≈ 1.5 µM) | 0.78 µg/mL (≈ 1.5 µM) | 50 µg/mL (≈ 95.9 µM) | 0.78 µg/mL (≈ 1.5 µM) | 0.78 µg/mL (≈ 1.5 µM) | 0.78 µg/mL (≈ 1.5 µM) | 0.78 µg/mL (≈ 1.5 µM) | 3.12 µg/mL (≈ 5.98 µM) | 3.12 µg/mL (≈ 5.98 µM)
O=C(O)c1ccc(-n2cc(CNc3ccc(Cl)cc3)c(-c3ccc(C(F)(F)F)cc3)n2)cc1 | 1.56 µg/mL (≈ 3.31 µM) | 1.56 µg/mL (≈ 3.31 µM) | 1.56 µg/mL (≈ 3.31 µM) | 1.56 µg/mL (≈ 3.31 µM) | 0.78 µg/mL (≈ 1.65 µM) | 1.56 µg/mL (≈ 3.31 µM) | 1.56 µg/mL (≈ 3.31 µM) | 3.12 µg/mL (≈ 6.61 µM) | 6.25 µg/mL (≈ 13.2 µM)
O=C(O)c1ccc(-n2cc(CNc3cc(Cl)cc(Cl)c3)c(-c3ccc(C(F)(F)F)cc3)n2)cc1 | 0.78 µg/mL (≈ 1.54 µM) | 0.78 µg/mL (≈ 1.54 µM) | 0.78 µg/mL (≈ 1.54 µM) | 0.78 µg/mL (≈ 1.54 µM) | 0.78 µg/mL (≈ 1.54 µM) | 0.78 µg/mL (≈ 1.54 µM) | 0.78 µg/mL (≈ 1.54 µM) | 0.78 µg/mL (≈ 1.54 µM) | 1.56 µg/mL (≈ 3.08 µM)
O=C(O)c1ccc(-n2cc(CNc3cc(F)c(F)c(F)c3)c(-c3ccc(C(F)(F)F)cc3)n2)cc1 | 0.78 µg/mL (≈ 1.59 µM) | 0.78 µg/mL (≈ 1.59 µM) | 0.78 µg/mL (≈ 1.59 µM) | 0.78 µg/mL (≈ 1.59 µM) | 0.78 µg/mL (≈ 1.59 µM) | 0.78 µg/mL (≈ 1.59 µM) | 0.78 µg/mL (≈ 1.59 µM) | 1.56 µg/mL (≈ 3.17 µM) | 1.56 µg/mL (≈ 3.17 µM)
O=C(O)c1ccc(-n2cc(CNc3cc(Cl)ccc3Cl)c(-c3ccc(C(F)(F)F)cc3)n2)cc1 | 0.78 µg/mL (≈ 1.54 µM) | 0.78 µg/mL (≈ 1.54 µM) | 0.78 µg/mL (≈ 1.54 µM) | 0.78 µg/mL (≈ 1.54 µM) | 0.78 µg/mL (≈ 1.54 µM) | 0.78 µg/mL (≈ 1.54 µM) | 0.78 µg/mL (≈ 1.54 µM) | 1.56 µg/mL (≈ 3.08 µM) | 3.12 µg/mL (≈ 6.16 µM)
